pIC50: −log10 of the molar value. Values after ≈ are worked out from the molar mass of the structure shown. Active and inactive are the calls of the source. No cut-off for these calls is given here.
Key:
[1] = Mutagenicity in Salmonella typhimurium TA100 in presence of rat S9 fraction by Ames test; type: toxicity, subcellular; settings: salmonella enterica subsp. enterica serovar typhimurium
How it was run: (§1)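 Ames bacterial mutagenicity test in S. typhimurium TA98 and TA100. Run with and without metabolic activation by rat S9 fraction.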

[2] = Aqueous solubility of the compound in pH 7.4 phosphate buffer measured after 24 hrs by LC-MS/MS-based shake flask method; type: physicochemical
[3] = Octanol-phosphate buffer partition co-efficient, log D of the compound at pH 7.4 after 2 hrs by LC-MS/MS-based shake flask method; type: physicochemical
How it was run: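 Distribution between octanol and water at pH 7.4.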

[4] = Mutagenicity in Salmonella typhimurium TA98 in presence of rat S9 fraction by Ames test; type: toxicity, subcellular; settings: salmonella enterica subsp. enterica serovar typhimurium; how it was run: as §1
[5] = Intrinsic clearance in human hepatocytes assessed per million cells at 1 uM measured after 2 to 60 mins by LC-MS/MS analysis; type: ADME, cell-based, Hepatocyte; settings: read-out: CLH
[6] = Intrinsic clearance in rat hepatocytes assessed per million cells at 1 uM measured after 2 to 60 mins by LC-MS/MS analysis; type: ADME, cell-based, Hepatocyte; settings: read-out: CLH
How it was run: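 Rat hepatocyte incubation of the compound; intrinsic clearance measured after incubation.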

[7] = Mutagenicity in Salmonella typhimurium TA100 in absence of rat S9 fraction by Ames test; type: toxicity; settings: salmonella enterica subsp. enterica serovar typhimurium; how it was run: as §1
[8] = Passive apparent permeability across apical to basolateral side in human Caco2 cells at pH 6.5; type: ADME, cell-based; settings: Caco-2, pH 6.5
How it was run: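 Passive permeability across Caco-2 monolayers, measured in the A to B direction at pH 6.5.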

[9] = molecular target: T1, Arachidonate 5-lipoxygenase-activating protein (Homo sapiens) (UniProt P20292); experiment: Inhibition of FLAP in human whole blood assessed as reduction in calcium ionophore-stimulated LTB4 production preincubated for 4 hrs followed by calcium ionophore stimulation and measured after 20 mins by EIA; type: tissue-based
T1 sequence (whole entry): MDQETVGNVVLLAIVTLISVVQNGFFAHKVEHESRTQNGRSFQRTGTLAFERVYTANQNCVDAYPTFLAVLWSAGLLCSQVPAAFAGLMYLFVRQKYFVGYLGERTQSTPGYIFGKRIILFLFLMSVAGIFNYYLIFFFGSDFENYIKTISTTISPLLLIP
How it was run: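 Fresh human whole blood was incubated with compound for 4 h, then stimulated with calcium ionophore, and LTB4 production was measured as the 5-LO pathway read-out. IC50 was also converted to a free value: IC50 × (Fu/100), where Fu = 100 − human plasma protein binding (%).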

[10] = Mutagenicity in Salmonella typhimurium TA98 in absence of rat S9 fraction by Ames test; type: toxicity; settings: salmonella enterica subsp. enterica serovar typhimurium; how it was run: as §1
HepG2 = experiment: Cytotoxicity against human HepG2 cells assessed as reduction in ATP depletion in presence of glucose/galactose; type: cell-based
[11] = molecular target: Prostaglandin G/H synthase 1 (Homo sapiens) (UniProt P23219); experiment: Activity at COX1 in human whole blood assessed as effect on […] production by EIA; type: tissue-based
THP-1 = experiment: Cytotoxicity against human THP1 cells assessed as reduction in cell viability measured after 48 hrs by resazurin assay; type: cell-based; settings: THP-1, 48 h
[12] = molecular target: T2, Prostaglandin G/H synthase 2 (Homo sapiens) (UniProt P35354); experiment: Activity at COX2 in human whole blood assessed as effect on LPS-induced PGE2 production preincubated for 15 mins followed by LPS-stimulation and measured after overnight incubation by EIA; type: tissue-based
T2 sequence (whole entry): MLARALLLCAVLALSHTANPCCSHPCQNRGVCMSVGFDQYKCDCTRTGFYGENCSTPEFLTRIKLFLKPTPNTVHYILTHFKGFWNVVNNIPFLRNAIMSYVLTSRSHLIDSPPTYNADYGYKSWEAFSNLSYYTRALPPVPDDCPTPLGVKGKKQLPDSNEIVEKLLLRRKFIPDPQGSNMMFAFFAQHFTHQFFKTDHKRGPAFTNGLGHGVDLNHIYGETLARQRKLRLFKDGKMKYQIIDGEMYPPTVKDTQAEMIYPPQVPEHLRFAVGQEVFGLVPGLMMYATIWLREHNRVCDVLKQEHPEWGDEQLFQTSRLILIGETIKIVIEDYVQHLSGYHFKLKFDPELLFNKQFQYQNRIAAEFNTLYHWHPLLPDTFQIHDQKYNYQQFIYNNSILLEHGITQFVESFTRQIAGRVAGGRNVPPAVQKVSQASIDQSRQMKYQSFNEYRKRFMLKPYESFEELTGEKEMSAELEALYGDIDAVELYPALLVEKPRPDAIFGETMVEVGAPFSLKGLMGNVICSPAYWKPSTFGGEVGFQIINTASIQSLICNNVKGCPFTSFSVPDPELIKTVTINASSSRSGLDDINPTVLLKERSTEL

[13] = molecular target: T3, Arachidonate 5-lipoxygenase-activating protein (Homo sapiens, UniProt P20292); experiment: Inhibition of [3H]MK0591 binding to human FLAP expressed in […] cell membranes measured after 60 to 80 mins by microbeta scintillation counting method
T3 sequence (P20292 whole entry): T1 sequence (whole entry)

Homo sapiens [14] = experiment: Suppression of urine LTE4 level in po dosed human administered daily for 10 days; type: functional, organism-based
How it was run: (§2)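 Endogenous urinary LTE4 measured relative to baseline in healthy volunteers. Subjects received an oral suspension as single doses of 25–1200 mg, or 60–600 mg once daily for 10 days.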

Homo sapiens [15] = experiment: Suppression of calcium ionophore-stimulated LTB4 production in po dosed human blood administered as single dose; type: functional, organism-based
How it was run: (§3)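 Fresh blood drawn from healthy volunteers dosed with an oral suspension. Single doses were 25–1200 mg (SAD). Multiple dosing was 60, 180, 300 or 600 mg once daily for 10 days (MAD). LTB4 was measured after ex vivo calcium ionophore stimulation, relative to baseline.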

Homo sapiens [16] = experiment: Suppression of calcium ionophore-stimulated LTB4 production in po dosed human blood administered daily for 10 days; type: functional, organism-based; how it was run: as §3
Canis familiaris [17] = experiment: Ex vivo inhibition of FLAP in po dosed Beagle dog assessed as reduction in ionophore-stimulated LTB4 production; type: functional, Canis lupus familiaris
Canis familiaris [18] = experiment: Ex vivo inhibition of FLAP in po dosed Beagle dog assessed as reduction in ionophore-stimulated LTB4 production administered daily for 3 consecutive days measured during compound dosing by LC-MS/MS analysis; type: functional, organism-based; settings: Canis lupus familiaris
How it was run: (§4)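 Beagle dogs were given oral doses once daily for 3 consecutive days at 0.02, 0.09 or 0.2 mg/kg (n=3 per dose). Blood was stimulated ex vivo with calcium ionophore, and LTB4 production was measured during dosing and up to 24 h after the last dose. Results were baseline-corrected, plotted with plasma concentration and reported as medians.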

Canis familiaris [19] = experiment: Ex vivo inhibition of FLAP in Beagle dog assessed as reduction in ionophore-stimulated LTB4 production at 0.02 to 0.2 mg/kg, po administered daily for 3 consecutive days measured 24 hrs post-last dose by LC-MS/MS analysis; type: functional, organism-based; settings: Canis lupus familiaris; how it was run: as §4
Canis familiaris [20] = experiment: Ex vivo reversible inhibition of FLAP in Beagle dog assessed as reduction in ionophore-stimulated LTB4 production at 0.18 mg/kg, po on day1 and 0.09 mg/kg, po on day 3 measured after 48 hrs; type: functional, organism-based; settings: Canis lupus familiaris
How it was run: (§5)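 Two beagle dogs were given two oral doses 48 h apart: 0.18 mg/kg on day 1 and 0.09 mg/kg on day 3. LTB4 production in calcium ionophore-stimulated blood was followed ex vivo after each dose, including 48 h after the second dose, and compared with baseline.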

Canis familiaris [21] = experiment: Ex vivo inhibition of FLAP in Beagle dog assessed as reduction in ionophore-stimulated LTB4 production at 0.9 mg/kg, po measured within 2.5 hrs relative to control; type: functional, Canis lupus familiaris
How it was run: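 Two beagle dogs were given a single oral dose of 0.9 mg/kg. LTB4 production in calcium ionophore-stimulated blood was followed ex vivo over time and compared with pre-dose baseline.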

Canis familiaris [22] = experiment: Ex vivo inhibition of FLAP in Beagle dog assessed as reduction in LTE4 level in urine at 0.02 mg/kg, po administered daily for 3 consecutive days measured 24 hrs post-last dose by colorimetric method relative to control; type: functional; settings: Canis lupus familiaris
How it was run: (§6)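 Urinary LTE4 was measured at baseline and over the final 24 h of dosing in beagle dogs given oral doses once daily for 3 consecutive days (0.02, 0.09 or 0.2 mg/kg, n=3 per dose). Dogs with baseline uLTE4 below the LOQ were excluded. Inhibition was expressed relative to each dog's own baseline.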

Homo sapiens [23] = experiment: Suppression of urine LTE4 level in po dosed human administered as single dose; type: functional, organism-based; how it was run: as §2
Canis familiaris [24] = experiment: Ex vivo inhibition of FLAP in Beagle dog assessed as reduction in ionophore-stimulated LTB4 production at 0.18 mg/kg, po on day1 and 0.09 mg/kg, po on day 3 measured after 4 to 9 hrs relative to control; type: functional, Canis lupus familiaris; how it was run: as §5
Canis lupus familiaris = species on record: Canis lupus familiaris; experiment: Inhibition of FLAP in dog whole blood assessed as reduction in calcium ionophore-stimulated LTB4 production; type: tissue-based
Homo sapiens [25] = experiment: Suppression of calcium ionophore-stimulated LTB4 production in human assessed as Cmin required to show >80% reduction in plasma LTB4 levels at 60 to 1200 mg, po administered as single dose measured after 24 hrs; type: functional
Canis familiaris [26] = experiment: Ex vivo inhibition of FLAP in Beagle dog assessed as reduction in LTE4 level in urine at 0.09 to 0.2 mg/kg, po administered daily for 3 consecutive days measured 24 hrs post-last dose by colorimetric method; type: functional, Canis lupus familiaris; how it was run: as §6

Chain of Prostaglandin G/H synthase 1 (Homo sapiens) (P23219 whole entry): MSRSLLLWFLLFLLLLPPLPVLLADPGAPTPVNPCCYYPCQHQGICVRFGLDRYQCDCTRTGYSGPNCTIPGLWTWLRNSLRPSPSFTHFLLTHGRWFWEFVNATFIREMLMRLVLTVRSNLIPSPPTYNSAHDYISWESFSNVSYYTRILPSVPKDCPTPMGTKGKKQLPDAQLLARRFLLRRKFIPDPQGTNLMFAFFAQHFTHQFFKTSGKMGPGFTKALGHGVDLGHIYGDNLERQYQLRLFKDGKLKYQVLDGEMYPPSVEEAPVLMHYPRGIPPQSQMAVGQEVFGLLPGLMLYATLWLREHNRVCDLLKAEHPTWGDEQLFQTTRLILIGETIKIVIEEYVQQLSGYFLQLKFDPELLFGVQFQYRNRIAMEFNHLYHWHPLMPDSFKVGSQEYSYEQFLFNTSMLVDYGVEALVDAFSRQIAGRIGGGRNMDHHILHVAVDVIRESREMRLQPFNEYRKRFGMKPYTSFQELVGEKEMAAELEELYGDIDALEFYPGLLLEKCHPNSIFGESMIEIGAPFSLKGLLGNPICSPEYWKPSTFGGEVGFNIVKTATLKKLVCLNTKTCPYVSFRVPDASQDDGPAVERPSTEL

Row | SMILES | solubility thermodynamic at 24 h [2] [µM] | logD at 2 h [3] | hepatocyte CLint at 1 µM [5] [µL/min/1e6 cells] | hepatocyte CLint at 1 µM [6] [µL/min/1e6 cells] | Papp A→B [8] [×10⁻⁶ cm/s] | fIC50 [9] [nM] | Activity [11] | Activity [12] | pIC50 (HepG2) | pIC50 (THP-1) | other results
1 | Cc1cc(-c2ccc(C(=O)[C@@H]3CCCC[C@H]3C(=O)Nc3cnn(C)c3C(N)=O)cc2)[nH]n1 | 475 (≈ 206 µg/mL) | 2.6 | 3 | 6.5 | 2.6 | 13 |  |  |  |  | Activity [1]: Toxic; Activity [4]: Toxic; Activity [7]: Toxic; Activity [10]: Toxic
2 | Cc1cc(-c2ccc(C(=O)[C@@H]3CCCC[C@H]3C(=O)Nc3c(C(N)=O)n[nH]c3C)cc2)n[nH]1 |  |  |  |  |  | 96 |  |  |  |  | 
3 | Cc1cc(-c2ccc(C(=O)[C@@H]3CCCC[C@H]3C(=O)Nc3cnn(C)c3S(N)(=O)=O)cc2)n[nH]1 |  |  |  |  |  | 6.5 | inactive | inactive | < 3.60 | < 3.60 | 

Second part, led by results:

Row | solubility thermodynamic at 24 h [2] [µM] | logD at 2 h [3] | hepatocyte CLint at 1 µM [5] [µL/min/1e6 cells] | hepatocyte CLint at 1 µM [6] [µL/min/1e6 cells] | Papp A→B [8] [×10⁻⁶ cm/s] | fIC50 [9] [nM] | Activity [11] | Activity [12] | SMILES | pIC50 (HepG2) | pIC50 (THP-1) | other results
4 | 402 (≈ 175 µg/mL) | 2.3 | 6.7 | 14.4 | 0.15 |  |  |  | Cc1cc(-c2ccc(C(=O)[C@@H]3CCCC[C@H]3C(=O)Nc3c(C(N)=O)n[nH]c3C)cc2)[nH]n1 |  |  | 
5 | 224 (≈ 101 µg/mL) | 2.1 |  |  |  |  |  |  | Cc1cc(-c2ccc(C(=O)[C@@H]3CCCC[C@H]3C(=O)Nc3cnn(C)c3C(=O)NO)cc2)[nH]n1 |  |  | pIC50 [13]: 7.33
6 |  |  |  |  |  | 2 | inactive | inactive | Cc1cc(-c2ccc(C(=O)[C@@H]3CCCC[C@H]3C(=O)Nc3cnn4c3C(=O)NCC4)cc2)n[nH]1 | < 3.60 | < 3.60 | Activity (Homo sapiens [14]): Dose-dependent effect; Activity (Homo sapiens [15]): Dose-dependent effect; Activity (Homo sapiens [16]): Dose-dependent effect; fIC50 (Canis familiaris [17]): 0.1 nM; inhibition (Canis familiaris [18]): Dose-dependent effect; inhibition (Canis familiaris [19]): inactive; inhibition (Canis familiaris [20]): Active; %max (Canis familiaris [21]): >90%; inhibition in vivo at 0.02 mg/kg (Canis familiaris [22]): 60%; Activity (Homo sapiens [23]): Dose-dependent effect; %max (Canis familiaris [24]): >90%; fIC50 (Canis lupus familiaris): 1 nM; Cmin (Homo sapiens [25]): >15 nM; inhibition (INH) (Canis familiaris [26]): 100%

Reference: ChEMBL document CHEMBL4393654, “Discovery and Early Clinical Development of an Inhibitor of 5-Lipoxygenase Activating Protein (AZD5718) for Treatment of Coronary Artery Disease” (J Med Chem, 2019)
